Experimental findings from ChEMBL document CHEMBL1138715, “Isoxazole-3-hydroxamic acid derivatives as peptide deformylase inhibitors and potential antibacterial agents” (Bioorg Med Chem Lett, 2004) are described below.

≈ marks a conversion by molar mass, not a printed value. A value given as a limit tells only on which side of the number the result lay.

The first test relates to Staphylococcus aureus. In words: In vitro antibacterial activity against Staphylococcus aureus wild type SA-ATCC-25923. Format: functional. Put shortly:
(§1)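 MICs in µg/mL, determined by dilution susceptibility testing in liquid culture under NCCLS standard conditions for aerobically growing bacteria. Strains: EC-AH547, a tolC E. coli mutant with reduced efflux-pump activity; SA-101, a multiresistant S. aureus; SA-ATCC-25923, wild-type S. aureus.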
In turn, `COc1cccc(SCc2cc(C(=O)NO)no2)c1` registered an MIC of over 128 µg/mL. Compound `O=C(NO)c1cc(CSc2ccc(Cl)c(Cl)c2)on1` yielded an MIC of 128 µg/mL (≈ 401 µM).

On to `O=C(NO)c1cc(CSc2ccc(Cl)cc2)on1`, for which the MIC was over 128 µg/mL. Same read-out and setting: the result for `O=C(NO)c1cc(CSc2cccc(Cl)c2)on1` reads over 128 µg/mL.

The test system of the next test is Escherichia coli. In words: In vitro antibacterial activity against Escherichia coli mutant strain EC-AH547. The test is classed as functional. Put shortly:
as §1
As for `COc1cccc(SCc2cc(C(=O)NO)no2)c1`, the MIC was 128 µg/mL (≈ 457 µM). Still for that read-out and setting: in the case of `O=C(NO)c1cc(CSc2ccc(Cl)c(Cl)c2)on1` it was 16 µg/mL (≈ 50.1 µM); in that of `O=C(NO)c1cc(CSc2ccc(Cl)cc2)on1`, 64 µg/mL (≈ 225 µM); in that of `O=C(NO)c1cc(CSc2cccc(Cl)c2)on1`, 64 µg/mL (≈ 225 µM).

The test system of another test is Staphylococcus aureus. The experiment in a line: In vitro inhibitory activity against Staphylococcus aureus. The test is classed as functional. Put shortly:
(§2)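 Enzyme inhibition of peptide deformylase (PDF) from E. coli or S. aureus, in vitro. IC50 reported in µM as the mean of three experiments.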
Consider `CC(C)c1ccccc1S(=O)(=O)Cc1cc(C(=O)NO)no1`, for which it took 3400 nM to reach half-maximal inhibition (IC50). On the same count and under the same terms, in the case of `COc1cccc(SCc2cc(C(=O)NO)no2)c1` it was 2200 nM.

`O=C(NO)c1cc(CSc2ccc(Cl)c(Cl)c2)on1` had an IC50 of 2000 nM. The compound `CC(=O)Nc1ccc(SCc2cc(C(=O)NO)no2)cc1` had an IC50 of 42000 nM. In turn, `O=C(NO)c1cc(CSc2ccccc2Br)on1` gave an IC50 of 4900 nM.

`COc1ccc(SCc2cc(C(=O)NO)no2)cc1` showed an IC50 of 24000 nM. With `O=C(NO)c1cc(CS(=O)(=O)c2cccc(Cl)c2)on1`, half-maximal inhibition (IC50) required 1700 nM.

The compound `O=C(NO)c1cc(CSc2cccc(Br)c2)on1` gave an IC50 of 2000 nM. Same read-out and setting: the result for `O=C(NO)c1cc(CSCc2cccc(C(F)(F)F)c2)on1` reads 2200 nM. Same read-out and setting: in the case of `O=C(NO)c1cc(CSc2ccc(C(F)(F)F)cc2)on1` it was 8700 nM. Same read-out and setting: the result for `Cc1cc(C)c(SCc2cc(C(=O)NO)no2)c(C)c1` reads 37700 nM.

The compound `Cc1ccc([S+]([O-])Cc2cc(C(=O)NO)no2)cc1` (stereo not given) displayed an IC50 of 900 nM. As to `O=C(NO)c1cc(CSc2ccccc2Cl)on1`, the IC50 is 3800 nM. With `O=C(NO)c1cc(CSc2ccc(F)cc2)on1`, half-maximal inhibition (IC50) was put at 1500 nM.

For the compound `O=C(NO)c1cc(CSc2ccc(Cl)cc2)on1`, the IC50 turned out to be 1300 nM. Same read-out and setting: the result for `Cc1ccc(SCc2cc(C(=O)NO)no2)cc1` reads 4000 nM. Compound `Cc1ccc(S(=O)(=O)Cc2cc(C(=O)NO)no2)cc1` registered a 50% inhibitory concentration (IC50) of 1400 nM. Same read-out and setting: the result for `O=C(NO)c1cc(CS(=O)(=O)c2ccc(Cl)cc2)on1` reads 800 nM; that for `O=C(NO)c1cc(CSc2cccc(Cl)c2)on1`, 2300 nM. Same read-out and setting: in the case of `COc1cccc(S(=O)(=O)Cc2cc(C(=O)NO)no2)c1` it was 6500 nM; in that of `CC(C)c1ccccc1SCc1cc(C(=O)NO)no1`, 7600 nM; in that of `O=C(NO)c1cc(CSc2ccccc2C(F)(F)F)on1`, 9300 nM.

A further test has as its system Escherichia coli. The experiment in a line: In vitro antibacterial activity against Escherichia coli wild type EC-ATCC-25922. Format: functional. Put shortly:
(§3)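 MIC, the lowest inhibiting concentration in µg/mL, determined in liquid culture by NCCLS standard dilution susceptibility conditions for aerobically growing bacteria. EC-ATCC-25922 is wild-type E. coli; EC-DC2 is a hyperpermeable E. coli strain.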
`COc1cccc(SCc2cc(C(=O)NO)no2)c1`: the MIC was over 128 µg/mL.

Compound `O=C(NO)c1cc(CSc2ccc(Cl)c(Cl)c2)on1` registered an MIC of over 128 µg/mL.

In the case of `O=C(NO)c1cc(CSc2ccc(Cl)cc2)on1`, the MIC was found to be 128 µg/mL (≈ 450 µM).

With `O=C(NO)c1cc(CSc2cccc(Cl)c2)on1`, the MIC was over 128 µg/mL.

In another test the test system is Escherichia coli. In words: In vitro inhibitory activity against Escherichia coli. The test is classed as functional. Put shortly: as §2
As for `Cc1ccc(S(=O)(=O)Cc2cc(C(=O)NO)no2)cc1`, inhibition was half-maximal at 11.5 µM (IC50).

The next test relates to Staphylococcus aureus. The experiment in a line: In vitro antibacterial activity against Staphylococcus aureus multi-resistant strain SA-101. Format: functional. Put shortly:
as §1
On to `O=C(NO)c1cc(CSc2ccc(Cl)c(Cl)c2)on1`, for which it took 128 µg/mL (≈ 401 µM) to inhibit growth (MIC).

Another test relates to Escherichia coli. The experiment in a line: In vitro antibacterial activity against Escherichia coli hyperpermeable strain EC-DC2. The test is classed as functional. Put shortly:
as §3
`COc1cccc(SCc2cc(C(=O)NO)no2)c1` had an MIC of 128 µg/mL (≈ 457 µM). In the case of `O=C(NO)c1cc(CSc2ccc(Cl)c(Cl)c2)on1`, the minimal inhibitory concentration (MIC) was 32 µg/mL (≈ 100 µM). The same measure, in the same setting: in the case of `O=C(NO)c1cc(CSc2ccc(Cl)cc2)on1` it was 32 µg/mL (≈ 112 µM); in that of `O=C(NO)c1cc(CSc2cccc(Cl)c2)on1`, 32 µg/mL (≈ 112 µM).

As a reminder, the MIC is the least concentration at which growth counts as inhibited. Read a low MIC as a more susceptible organism. For orientation: IC50 means the point on the concentration scale where inhibition reaches its midpoint. Higher therefore signals a need for much substance.
